# pIC50: −log10 of the molar value.
# Key:
# UL44−P54 interaction = UL44−P54 interaction (Human cytomegalovirus, UniProt P16790); experiment: FP assay of UL44−P54 interaction; type: binding; conditions: IC50, inhibition of P54−UL44 interaction, incubation time 20 min or beyond
# In short: (§1)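 Fluorescence polarization assays of each protein–peptide pair: UL44–P54 (GST-fused UL44ΔC290 with fluorescently labelled P54), UL42–P30 and PCNA–p21. Test compound was pre-incubated for set times, up to 60 min, before FP was read. Normalized mP relative to the no-inhibitor control was plotted against compound concentration. Error bars are standard errors of the mean.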
# UL42−P30 interaction = UL42−P30 interaction (Human herpesvirus 1, UniProt P10226); experiment: FP assay of UL42−P30 interaction; type: binding, herpes simplex virus-1
# In short: as §1
# PCNA−P21 interaction = PCNA−P21 interaction (Homo sapiens, UniProt P12004); experiment: FP assay of PCNA−P21 interaction; type: binding; conditions: incubation up to 60 min, not meaningfully changed
# Sequence of PCNA−P21 interaction (P12004 whole entry): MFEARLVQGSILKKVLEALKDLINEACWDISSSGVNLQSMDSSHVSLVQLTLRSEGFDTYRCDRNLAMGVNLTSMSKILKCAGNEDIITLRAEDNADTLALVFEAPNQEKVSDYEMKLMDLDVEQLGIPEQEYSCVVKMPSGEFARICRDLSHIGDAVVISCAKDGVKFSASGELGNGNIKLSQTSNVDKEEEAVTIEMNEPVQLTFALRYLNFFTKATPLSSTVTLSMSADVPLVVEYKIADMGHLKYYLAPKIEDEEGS
# In short: as §1
# [1] = molecular target: UL44 binding to full-length UL54 (Human cytomegalovirus, UniProt P16790); experiment: UL54−UL44 interaction assay by biolayer interferometry
# In short: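 Biolayer interferometry measured UL44 binding to full-length UL54 in the presence of test compound. Signal is given relative to binding without compound, and error bars are standard errors of the mean.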
# UL54/UL44 DNA polymerase = UL54/UL44 DNA polymerase (Human cytomegalovirus, UniProt P16790); experiment: Long-chain DNA synthesis by UL54−UL44; type: biochemical
# In short: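 UL54 with UL44 was used to make long-chain DNA products, and their formation was followed across a dose series of test compound, with product lanes compared. Signal is expressed relative to the no-compound reaction, and error bars are standard errors of the mean.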
# UL54 = UL54 (Human cytomegalovirus, UniProt P08546); experiment: DNA synthesis by UL54 alone, filter binding assay; type: biochemical
# In short: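 Basal DNA synthesis by UL54 alone, without UL44, was measured by filter-binding assay across test compound concentrations. Signal is given relative to no compound, and error bars are standard errors of the mean.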
# [2] = molecular target: UL44 K60A−P54 interaction (Human cytomegalovirus, UniProt P16790, K60A); experiment: FP assay of mutant UL44 K60A−P54 interaction; type: binding; conditions: read-out: inhibition of UL44 K60A−P54 interaction
smiles,measurement,setting,value
CSc1scc2c1C(=O)C(=CN(C)C)CC2 [SGM8],pIC50,UL44−P54 interaction,5.70
same,pIC50,UL42−P30 interaction,~4.70
same,change of inhibition of P30−UL42 interaction on longer incubation,UL42−P30 interaction; incubation time extended to 60 min,only slightly increased
same,inhibition of P21−PCNA interaction,PCNA−P21 interaction,very weak inhibition
same,pIC50,[1],5.35
same,pIC50,UL54/UL44 DNA polymerase,5.49
same,pIC50,UL54,< 4.00
same,inhibition at 20 µM,[2],< 50%

# From paper PMC5480311 (ACS infectious diseases, 2016)
